# In PubChem BioAssay:
# The source made the active and inactive calls.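 The calls were made as follows, unless noted: active = viability at or below 30% in both replicate assays; inconclusive = viability at or below 30% in just one of the two assays; inactive = the rest.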
# Experiments:
# [1] = Her2 expression decrease, cell viability multiplex – SKBR3 breast tumor cells, AlphaScreen, ATP viability, primary screen (AID 461;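 active = Her2 level under about 52% in both replicate screens, with viability over 70% of control, limit read from the data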;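 as to Her2 level: lower value means less Her2 protein in the cells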;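 as to viability: percent of carrier control wells set as 100% viability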); conditions: SKBR3 Her2 protein level, 18-24 h, measured here: SKBR3 viability, ATP luminescence, at 10 µM
# [2] = target: Receptor tyrosine-protein kinase erbB-2 (Homo sapiens) (UniProt P04626); assay: as above; conditions: 18-24 h, at 10 µM, stronger effect = lower value
# [3] = reduced viability of SK-BR-3 breast cancer cells – cell-based, 24 h, human, pilot screen (AID 572;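 active = viability at or below 10% of carrier control in both of two separate runs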;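 also: compound exposure lasted between 18 and 24 h rather than exactly 24 h; 100% = carrier-treated control wells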); conditions: SK-BR-3 viability, CellTiter-Glo luminescence, at 10 µM, stronger effect = lower value
# [4] = HUVEC growth inhibition – cell-based, human, primary screen (AID 575); conditions: HUVEC proliferation, CellTiter-Glo luminescence, 72 h; at 10 µM; stronger effect = lower value;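 also: 100% = median of untreated cell wells with 0.1% DMSO on each plate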
# Outline: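 Material: primary human umbilical vein endothelial cells / Schedule: 72 h exposure, 37 °C, 5% CO2, 30 min RT equilibration / Signal: ATP-based CellTiter-Glo luminescent read / Read-out basis: percent of median DMSO-control luminescence / Control set: 32 DMSO-only cell-control wells (high), 32 MePR drug-control wells (low) per plate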
# [5] = H69AR cell proliferation blockers – human, duplicate replicates, primary screen (AID 580;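 active = viability at or under a set limit in both replicates, limit being median viability minus 3 SD, cut at about 48% in these data, passing the limit was not always enough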;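 also: 100% = mean luminescence of untreated wells and 0% = no signal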); conditions: H69AR lung tumor cells viability, ATP luminescence, 72 h; at 10 µM; stronger effect = lower value
# [6] = MRP1 drug-resistance reversers in H69AR cells – cell-based, doxorubicin co-treatment, pilot screen (AID 601;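 active = viability loss from added drug above about 55%, and viability with drug at most 40%, in both replicates, limit read from the data, passing the limit was not always enough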); conditions: CellTiter-Glo, 72 h, at 10 µM; for differential viability (reversal): stronger effect = higher value
# [7] = yeast transport mutant growth inhibition pilot in 384-well plates, post-Golgi transport modulator project (AID 636; in the data active = inhibition above about 31%); conditions: absorbance 615 nm, about 18 h, stronger effect = higher value
# [8] = growth suppression of yeast trafficking mutant, preliminary HTS, modulators of trafficking downstream of Golgi apparatus project, 1536-format plate, OD 615 nm (AID 637; in the data active = inhibition above about 30%); conditions: yeast transport mutant growth, absorbance 615 nm, 18 h; stronger effect = higher value
# [9] = H69AR cells + 2 uM doxorubicin, measured here: viability with 2 uM doxorubicin, stronger effect = lower value
# [10] = H69AR cells, compound alone cytotoxicity
# Receptor tyrosine-protein kinase erbB-2 (Homo sapiens), sequence (P04626 whole entry, looked up): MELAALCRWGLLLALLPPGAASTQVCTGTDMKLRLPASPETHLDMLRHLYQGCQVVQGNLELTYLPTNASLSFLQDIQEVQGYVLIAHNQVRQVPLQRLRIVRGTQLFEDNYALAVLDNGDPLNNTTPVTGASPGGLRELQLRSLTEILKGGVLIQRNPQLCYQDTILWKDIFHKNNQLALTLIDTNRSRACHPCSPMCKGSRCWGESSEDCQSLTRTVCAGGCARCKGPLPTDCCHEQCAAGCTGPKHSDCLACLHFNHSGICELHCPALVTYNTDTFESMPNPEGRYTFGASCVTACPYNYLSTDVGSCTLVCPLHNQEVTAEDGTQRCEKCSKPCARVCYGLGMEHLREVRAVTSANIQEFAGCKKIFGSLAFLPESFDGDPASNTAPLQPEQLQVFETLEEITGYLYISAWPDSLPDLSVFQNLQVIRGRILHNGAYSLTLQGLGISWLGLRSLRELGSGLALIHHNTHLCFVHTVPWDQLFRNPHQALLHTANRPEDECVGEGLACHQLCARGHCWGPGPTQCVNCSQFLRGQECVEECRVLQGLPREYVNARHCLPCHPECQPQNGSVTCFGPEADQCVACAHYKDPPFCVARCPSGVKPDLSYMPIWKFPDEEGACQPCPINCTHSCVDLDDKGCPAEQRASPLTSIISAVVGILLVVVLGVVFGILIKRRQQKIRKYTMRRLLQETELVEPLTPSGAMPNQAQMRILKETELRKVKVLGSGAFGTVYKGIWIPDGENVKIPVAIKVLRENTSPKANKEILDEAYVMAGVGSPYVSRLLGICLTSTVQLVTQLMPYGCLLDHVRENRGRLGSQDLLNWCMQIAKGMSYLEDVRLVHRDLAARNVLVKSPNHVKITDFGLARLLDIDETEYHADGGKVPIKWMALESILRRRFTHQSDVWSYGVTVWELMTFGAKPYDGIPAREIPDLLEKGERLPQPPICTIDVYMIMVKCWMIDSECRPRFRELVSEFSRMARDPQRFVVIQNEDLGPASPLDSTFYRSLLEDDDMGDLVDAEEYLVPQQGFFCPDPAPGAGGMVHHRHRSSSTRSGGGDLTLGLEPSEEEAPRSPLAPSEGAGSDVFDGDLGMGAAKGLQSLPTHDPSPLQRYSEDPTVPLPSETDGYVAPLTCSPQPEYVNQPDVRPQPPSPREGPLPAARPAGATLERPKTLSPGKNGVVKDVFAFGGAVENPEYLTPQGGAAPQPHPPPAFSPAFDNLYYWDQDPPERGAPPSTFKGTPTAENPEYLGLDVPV
Structure (SMILES),viability [1] [%],Her2 level [2],viability [3],viability [4],viability [5],differential viability (reversal) ([6]; H69AR cells + 2 uM doxorubicin),"viability [6, 9] [%]","viability [6, 10] [%]",inhibition [7],inhibition [8]
CCn1c(CCNC(=O)c2cccs2)nnc1SCC(=O)c1ccc(OC)cc1,106,138% (inactive),106% (inactive),95.7% (inactive),97.4% (inactive),-5.32% (inactive),103,97.4,-1.71% (inactive),-0.33% (inactive)
O=P(O)(O)C(O)C(F)(F)C(F)(F)C(F)(F)C(F)F (stereo not given),108,77.5% (inactive),108% (inactive),110% (inactive),92.5% (inactive),-5.62% (inactive),98.1,92.5,-7.76% (inactive),-6.17% (inactive)
CN(C)c1ccc(C(=O)OCC(=O)NC2CCCCC2)cc1,106,97% (inactive),106% (inactive),98.1% (inactive),91.5% (inactive),8.63% (inactive),82.9,91.5,-5.6% (inactive),5.81% (inactive)
CCOC(=O)C1(C(=O)OCC)C(c2ccccc2)CC(O)N1C(C)=O (stereo not given),116,95% (inactive),116% (inactive),89.1% (inactive),86.2% (inactive),6.16% (inactive),80,86.2,-6.18% (inactive),2.54% (inactive)
CCOC(=O)N1CCN(C(=O)c2ccc(N3C(=O)CCC3=O)cc2)CC1,110,110% (inactive),110% (inactive),104% (inactive),105% (inactive),17.4% (inactive),87.6,105,-7.03% (inactive),-9.83% (inactive)
CCCCCCNS(=O)(=O)c1ccc(Cl)s1,85,86.5% (inactive),85% (inactive),81.9% (inactive),89.1% (inactive),1.29% (inactive),87.8,89.1,-4.4% (inactive),22.9% (inactive)
CCCc1cc(C(=O)Nc2ccccc2C(=O)OC)no1,89.5,109% (inactive),89.5% (inactive),64.7% (inactive),89.3% (inactive),7.36% (inactive),82,89.3,4.1% (inactive),14.5% (inactive)
CCC(C)(C(=O)NC1CCCC1)N(Cc1cccs1)C(=O)Cc1cccs1 (stereo not given),122,93% (inactive),122% (inactive),103% (inactive),96.8% (inactive),15.6% (inactive),81.3,96.8,-7.53% (inactive),-0.63% (inactive)
COc1ccc(OC)c(C(=O)CSc2nc3ncccc3[nH]2)c1,94,108% (inactive),94% (inactive),96.6% (inactive),88.9% (inactive),7.8% (inactive),81.1,88.9,-1.17% (inactive),12.5% (inactive)
Cc1nc(C)c2c(c1C(F)(F)F)-c1ccccc1C2(F)F,98,98% (inactive),98% (inactive),102% (inactive),105% (inactive),16.4% (inactive),88.9,105,-4.4% (inactive),-5.08% (inactive)
Cc1c(C)c2cc(Cl)c(O)c(CN3CCCCC3)c2oc1=O,97.5,112% (inactive),97.5% (inactive),102% (inactive),99% (inactive),3.51% (inactive),95.5,99,1.18% (inactive),5.57% (inactive)
CCOC(=O)CSc1nnc(CNC(=O)c2cccs2)n1-c1cc(OC)ccc1OC,96.5,94% (inactive),96.5% (inactive),113% (inactive),99.3% (inactive),11.1% (inactive),88.3,99.3,-6.32% (inactive),-0.55% (inactive)
C1=Nc2c(NCc3ccccc3)ncnc2Oc2ccccc21,83,84.5% (inactive),83% (inactive),80.6% (inactive),91.7% (inactive),7.99% (inactive),83.7,91.7,2.13% (inactive),0.16% (inactive)
COc1ccc(S(=O)(=O)N(CCN2CCOCC2)Cc2cc(OC)ccc2OC)cc1,91,88.5% (inactive),91% (inactive),96.2% (inactive),70% (inactive),3.16% (inactive),66.8,70,-3.25% (inactive),-5.08% (inactive)
O=C1C2C3C=CC(C3=C3CCCCC3)C2C(=O)N1c1ccccc1 (stereo not given),131,89.5% (inactive),131% (inactive),103% (inactive),95.8% (inactive),1.16% (inactive),94.7,95.8,-3.12% (inactive),-2.06% (inactive)
Cc1ccc2nc(SC(C)C(=O)N3CCCC3)[nH]c2c1 (stereo not given),87.5,108% (inactive),87.5% (inactive),91.4% (inactive),97.6% (inactive),6.04% (inactive),91.6,97.6,-0.92% (inactive),-6.35% (inactive)
